Source: PubChem BioAssay (several laboratories)
Sampled rows, rich in hits. Any-hit rate of the full collection: about 2.2%.
CR mimetic SO: reduction of superoxide in aged yeast, primary screen, HTS; S. cerevisiae aged cells, superoxide DHE fluorescence; active compounds read low; AID 2690, 2010; superoxide response (% of plate mean), % at 10 µM; hit rate 0.18% among 330,000;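 active = superoxide response under a set limit, about three screen SD below normal, cut at about 65% in these data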;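 note: yeast aged for seven days with compound at 30 °C before DHE staining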
PHOSPHO1 inh: PubChem AID 1565; Phosphoethanolamine/phosphocholine phosphatase (Homo sapiens), Q8TCT1; recombinant PHOSPHO1, absorbance phosphatase assay; inhibition, % at 13.3 µM; hit rate 1.1% among 290,000; in the data active = inhibition above about 60%
Target sequence (Q8TCT1 whole entry, looked up): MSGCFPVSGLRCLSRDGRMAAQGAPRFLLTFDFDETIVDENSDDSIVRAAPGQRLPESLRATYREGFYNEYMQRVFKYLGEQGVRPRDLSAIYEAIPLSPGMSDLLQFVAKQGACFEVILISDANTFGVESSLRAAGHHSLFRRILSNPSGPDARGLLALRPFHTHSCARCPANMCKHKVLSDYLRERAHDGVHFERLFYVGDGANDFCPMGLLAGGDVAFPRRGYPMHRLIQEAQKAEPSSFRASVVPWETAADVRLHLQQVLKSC
PvdQ inh: P. aeruginosa PvdQ acylase inhibitors, primary screen, biochemical, fluorescence, plate reader and imaging, single point; PvdQ acylase [Pseudomonas aeruginosa LESB58]; purified PvdQ acylase; inhibition, % at 10 µM; hit rate 0.063% among 340,000; in the data active = inhibition above about 30%, passing the limit was not always enough
IMP-1 inh-1: IMP-1 metallo-beta-lactamase inhibitors, primary screen, biochemical, epi-absorbance readout, Pseudomonas aeruginosa enzyme; AID 1556, 2009; purified IMP-1, nitrocefin hydrolysis, epi-absorbance fluorescence; inhibition, % at 5.6 µM; hit rate 0.45% among 290,000;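 active = inhibition above the mean plus 3 SD of all compounds in the same screening run, cut at about 4.5% in these data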
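Assay system: purified IMP-1; Quantity: IMP-1 0.2 nM before substrate addition; Medium: HEPES buffer pH 7.1 with ZnSO4 and Brij 35; Incubation: 15 min enzyme–compound preincubation, then 25 min nitrocefin reaction, 25 °C; Signal: fluorescence quenching readout, ex 480/em 530 nm; Controls: DMSO with and without IMP-1; Repeats: singlicate testing.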
VIM-2 inh: VIM-2 metallo-beta-lactamase inhibitors, primary screen, biochemical, epi-absorbance readout, Pseudomonas aeruginosa enzyme; purified VIM-2, nitrocefin hydrolysis, epi-absorbance fluorescence; inhibition, % at 5.6 µM; hit rate 0.89% among 290,000;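 active = inhibition above the mean of all tested compounds plus 3 SD, cutoff set per screening run, cut at about 7.5% in these data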;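 note: red hydrolysis product quenches plate fluorescence so inhibitors raise well fluorescence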
IMP-1 inh-2: IMP-1 metallo-beta-lactamase inhibitors, confirmation, selectivity assay for selective VIM-2 inhibitor project, biochemical, epi-absorbance readout, triplicate; shares compounds with VIM-2 inh; purified IMP-1, nitrocefin hydrolysis, epi-absorbance fluorescence; inhibition, % at 5.6 µM; 1,300 tested, under 10 active; call rule not given here
VIM-2 FRET inh: VIM-2 inhibitors in FRET format, confirmation, artefact control for selective VIM-2 inhibitor project, biochemical, epi-absorbance artifact exclusion; shares compounds with VIM-2 inh; purified VIM-2, CCF2 FRET substrate hydrolysis; inhibition, % at 5.6 µM; hit rate 23% among 1,300; AID 1857, 2009;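 active = inhibition above the mean of all tested compounds plus 3 SD, cut at about 19% in these data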
TEM-1 counter-1: TEM-1 serine beta-lactamase inhibitors, counter-screen for VIM-2 inhibitor project, biochemical, epi-absorbance, HTS; shares compounds with VIM-2 inh; Purified TEM-1, nitrocefin hydrolysis, epi-absorbance fluorescence; inhibition, % at 5.6 µM; hit rate 3% among 1,300;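 active = inhibition above that campaign's mean inhibition plus 3 SD, cut at about 0.46% in these data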
Target sequence (P62593 whole entry, looked up): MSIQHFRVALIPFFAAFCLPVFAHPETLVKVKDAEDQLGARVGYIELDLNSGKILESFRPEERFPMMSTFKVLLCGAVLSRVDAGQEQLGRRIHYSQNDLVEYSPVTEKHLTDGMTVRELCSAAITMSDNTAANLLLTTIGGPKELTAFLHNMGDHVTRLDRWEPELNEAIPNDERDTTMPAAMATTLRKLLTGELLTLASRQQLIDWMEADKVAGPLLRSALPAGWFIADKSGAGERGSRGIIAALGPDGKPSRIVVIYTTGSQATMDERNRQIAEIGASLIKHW
VIM-2 inh conf: VIM-2 metallo-beta-lactamase inhibitors, confirmation, biochemical, epi-absorbance, hits shared with IMP-1 screen | shares compounds with VIM-2 inh | purified VIM-2, nitrocefin hydrolysis | inhibition, % at 5.6 µM | hit rate 96% among 1,300;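 active = inhibition of the VIM-2 beta-lactamase enzyme above about 11% from the earlier first-round screen, limit read from the data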
VIM-2 inh confirm: P. aeruginosa VIM-2 enzyme inhibition – biochemical, epi-absorbance, HTS, confirmation; purified VIM-2 enzyme, nitrocefin absorbance; inhibition, % at 5.6 µM; shares compounds with IMP-1 inh-1; hit rate 73% among 200; AID 1860, 2009; in the data active = inhibition above about 8%
TEM-1 counter-2: Serine beta-lactamase TEM-1 inhibition, biochemical epi-absorbance counter-screen for IMP-1/VIM-2 inhibitor program; shares compounds with IMP-1 inh-1; TEM-1 beta-lactamase, nitrocefin absorbance inhibition; inhibition, % at 5.6 µM; hit rate 50% among 200; AID 2184, 2009; in the data active = inhibition above about 0.66%
IMP-1 inh conf: IMP-1 metallo-beta-lactamase inhibitors, confirmation, biochemical, epi-absorbance, hits shared with VIM-2 screen | purified IMP-1 enzyme, absorbance substrate hydrolysis | shares compounds with IMP-1 inh-1 | hit rate 60% among 200 | inhibition, % at 5.6 µM | AID 2189, 2009; in the data active = inhibition above about 4.9%
Each line names hits and unclear results; the compound was inactive in the other large screens (follow-up assays come after a bar, where shown).

CCOc1ccccc1NC(=O)COC(=O)C12CC3CC(CC(O)(C3)C1)C2	none (no result: CR mimetic SO, PHOSPHO1 inh, IMP-1 inh-1, VIM-2 inh)
Cc1ccc(-c2nc3ccccc3n3c(C)nnc23)cc1	none (no result: CR mimetic SO, PvdQ inh)
CCN1CCN(CCCNC(=O)CCCn2nc(C)c3sc4ccccc4c3c2=O)CC1	VIM-2 inh 13 | IMP-1 inh-2 inactive | VIM-2 FRET inh inactive | TEM-1 counter-1 inactive | VIM-2 inh conf 16
CCN1CCN(CCNC(=O)c2cc(Cl)c(NC(=O)C3=C(C)OCCS3)cc2OC)CC1	VIM-2 inh 24 | IMP-1 inh-2 inactive | VIM-2 FRET inh inactive | TEM-1 counter-1 inactive | VIM-2 inh conf 33
CCCCN1C(=O)C(C(=O)OCC)CC2=C1CCCC2=O (configuration not stated)	none (no result: CR mimetic SO, PHOSPHO1 inh, IMP-1 inh-1, VIM-2 inh)
Cn1c(C(=O)NCCN2CCc3ccccc3C2)cc2c(=O)n(C)c3ccccc3c21	VIM-2 inh 19 | IMP-1 inh-2 inactive | VIM-2 FRET inh inactive | TEM-1 counter-1 inactive | VIM-2 inh conf 28
Cc1ccccc1C(=O)NC1CCN(CC(=O)NCc2ccccc2)CC1	none
COc1ccc(N2CCc3c(C)nc4c(OC)cc(OC)cc4c32)cc1	VIM-2 inh 15 | IMP-1 inh-2 inactive | VIM-2 FRET inh inactive | TEM-1 counter-1 inactive | VIM-2 inh conf 22
Cc1ccsc1-c1n[nH]c(=S)n1C1CCCCC1	VIM-2 inh 31 | IMP-1 inh-2 inactive | VIM-2 FRET inh 57 | TEM-1 counter-1 inactive | VIM-2 inh conf 42
COc1ccc2c(c1)[nH]c1c(=O)n(CCCn3ccnc3)cnc12	VIM-2 inh 14 | IMP-1 inh-2 inactive | VIM-2 FRET inh inactive | TEM-1 counter-1 inactive | VIM-2 inh conf 38
O=C(CSc1nnc(NC(=O)c2cc(Br)ccc2Cl)s1)NCC1CCCO1 (configuration not stated)	VIM-2 inh 25 | IMP-1 inh-2 inactive | VIM-2 FRET inh 48 | TEM-1 counter-1 inactive | VIM-2 inh conf 33
CCCN1C(=O)/C(=C/C=C2\N(CC)c3ccccc3C2(C)C)SC1=S	none
COc1cc([N+](=O)[O-])ccc1-c1ccc(/C=N\n2cnnc2)o1	VIM-2 inh 45 | IMP-1 inh-2 inactive | VIM-2 FRET inh inactive | TEM-1 counter-1 inactive | VIM-2 inh conf 45
CCCC1OC(c2ccco2)OCC1CC (configuration not stated)	none (no result: CR mimetic SO, PHOSPHO1 inh, IMP-1 inh-1, VIM-2 inh)
O=C(CCNC(=O)c1ccco1)Nc1ccc(Cl)cc1F	none
CCOC(=O)NC(=O)C(/C=N/c1sccc1C(=O)OC)=C(\C)O	IMP-1 inh-1 8.6, VIM-2 inh 7.8 | VIM-2 inh confirm 10.1 | TEM-1 counter-2 inactive | IMP-1 inh conf inactive
CCCN1CCN(C(=O)C(C)n2nc(C)c3sc4ccccc4c3c2=O)CC1 (configuration not stated)	VIM-2 inh 29 | IMP-1 inh-2 inactive | VIM-2 FRET inh inactive | TEM-1 counter-1 inactive | VIM-2 inh conf 36
COc1ccccc1C(=O)COC(=O)/C=C/c1ccccc1	VIM-2 inh 13 | IMP-1 inh-2 inactive | VIM-2 FRET inh 29 | TEM-1 counter-1 inactive | VIM-2 inh conf 18
O=C(CC(C(=O)O)c1ccc(Cl)cc1Cl)c1ccc(Cl)cc1 (configuration not stated)	none
O=C(CCC(=O)c1cccs1)NC(c1ccccc1)c1ccccc1	none
Cc1cccn2c(=O)c3cc(C(=O)NCCCN4CCCC4=O)n(C)c3nc12	VIM-2 inh 17 | IMP-1 inh-2 inactive | VIM-2 FRET inh inactive | TEM-1 counter-1 1.2 | VIM-2 inh conf 26
CCCCN(C(=O)C1CC(=O)N(c2ccc(CC)cc2)C1)c1c(N)n(CCC)c(=O)[nH]c1=O (configuration not stated)	none (no result: CR mimetic SO, PHOSPHO1 inh, IMP-1 inh-1, VIM-2 inh)
Cc1ccc(Nc2c([N+](=O)[O-])ccc3nonc23)cc1C	none
O=S(=O)(c1ccccc1)c1nc(-c2ccccc2)oc1N1CCCC1	none
CCN(CCN(C)C)C(=O)c1ccc2c(c1NCCO)C(=O)c1ccccc1C2=O	VIM-2 inh 14 | IMP-1 inh-2 inactive | VIM-2 FRET inh inactive | TEM-1 counter-1 inactive | VIM-2 inh conf 23
CCN1/C(=C/C=C/c2sc3ccccc3[n+]2CC)Sc2ccccc21	none (no result: PHOSPHO1 inh, IMP-1 inh-1, VIM-2 inh)
COc1ccc(-c2nnc(SCC(=O)NCc3cccs3)n2C)cc1	none
CC1CCN(CCCNC(=O)c2cc3c(Cl)nc4ccccc4c3s2)CC1	VIM-2 inh 23 | IMP-1 inh-2 inactive | VIM-2 FRET inh inactive | TEM-1 counter-1 inactive | VIM-2 inh conf 32
CCOC(=O)c1cc2c(=O)n3ccccc3nc2n(CCOC)c1=NC(=O)C(C)(C)C	none
CCc1ccc(C(C)NC(=S)NC2CCCCC2)cc1 (configuration not stated)	none
Cc1ccc(Sc2oc(/C=N/n3cnnc3)cc2Br)cc1	none
CSCC[C@H](NC(=O)Cc1c(C)c2c(cc(C)c3c(C)coc32)oc1=O)C(=O)O	none
Cn1c(C(=O)NCCCN2CCCC2=O)cc2c(=O)n(C)c3ccccc3c21	VIM-2 inh 13 | IMP-1 inh-2 inactive | VIM-2 FRET inh inactive | TEM-1 counter-1 inactive | VIM-2 inh conf 29
CCN1C=C(C(=O)c2ccccc2)C(=O)CC1	none (no result: CR mimetic SO, PHOSPHO1 inh, IMP-1 inh-1, VIM-2 inh)
